Measured values from paper PMC10840928 (Chemistry (Weinheim an der Bergstrasse, Germany), 2023).

What was measured:
[1] = target: Aβ42 oligomers and fibrils (Homo sapiens, UniProt P05067); assay: Fluorescence turn-on with Aβ42 fibrils and oligomers; assay type: binding; details: 5 μM compound, 25 μM Aβ42 species, PBS; for fluorescence turn-on effect with Aβ aggregates: excitation 470 nm; for maximum emission wavelength in the presence of Aβ aggregates: for DCM-OH-2-MT the LE peak
[2] = Job's plot analysis of Cu; assay type: physicochemical; details: PBS pH 7.4, total 30 μM
Method in brief: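 Test compound and Cu(II) mixed in PBS pH 7.4, Cu from 0 to 100 mol %, combined concentration fixed at 30 μM. Equilibrated at least 5 min at room temperature. UV-vis spectra recorded, and stoichiometry read from the break point of the plot versus Cu mole fraction.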

[3] = Viscosity sensitivity measurement; assay type: physicochemical; details: 10 μM, ethylene glycol/glycerol mixtures
Method in brief: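 Mixed until no layering, then fluorescence intensity recorded. log I plotted against log η and fitted by linear regression (log I = x log η + A). Slope x taken as sensitivity.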

[4] = system: Aβ aggregates in 5xFAD mice; assay: Real-time in vivo NIR fluorescence imaging; design: species or system mouse; details: 5 mg/kg
[5] = target: Aβ42 peptide (Homo sapiens, UniProt P05067); assay: In vitro Aβ42 aggregation monitoring; assay type: binding; details: 25 μM peptide, 5 μM probe, 37 °C, 0-40 h
[6] = target: Aβ aggregates in 5xFAD mouse brain sections (Homo sapiens, UniProt P05067); assay: Histological staining of 5xFAD mouse brain sections, colocalization with ThS; details: 9-month-old 5xFAD brain sections, 10 μM compound, 2.5 μM ThS
[7] = pKa by UV-vis spectrophotometric titration; assay type: physicochemical; details: pH 3-11, I = 0.1 M NaCl
Method in brief: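 About 20 μM test compound in 0.1 M NaCl titrated with small aliquots of 0.2 M NaOH, from low to high pH (3–11). Run at room temperature under moist N2 flow until spectra stopped changing, giving about 30 UV-vis spectra per compound. Constants fitted with HypSpec. Largest pKa assigned to the phenol O-H.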

[8] = system: mouse neuroblastoma (N2A) cells; assay: Alamar Blue cytotoxicity, N2A cells; assay type: cell-based; details: 40 h treatment
Method in brief: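 Cells seeded at 2.0 × 10⁴/well and grown 24 h. Medium switched to DMEM/N-2 for 1 h, then test compound added at a range of concentrations for 40 h. Alamar Blue added and incubated 90 min at 37 °C. Fluorescence read at 590 nm (excitation 560 nm).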

[9] = system: human neuroblastoma (SH-SY5Y) cells; assay: Alamar Blue cytotoxicity, SH-SY5Y cells; assay type: cell-based; details: 40 h treatment
Method in brief: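 After seeding at 2.0 × 10⁴/well and 24 h growth, medium changed to MEM/F-12 (1:1)/N-2 for 1 h. Cells exposed 40 h to test compound at varying concentrations. Alamar Blue incubation 90 min at 37 °C, then fluorescence measured at 590 nm with 560 nm excitation.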

Sequence of Aβ aggregates in 5xFAD mouse brain sections (P05067 672-711 limits assumed): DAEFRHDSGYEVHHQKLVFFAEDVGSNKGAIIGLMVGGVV
Sequence of Aβ42 peptide (P05067 672-713 limits assumed): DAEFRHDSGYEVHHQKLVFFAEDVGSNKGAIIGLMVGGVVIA
Sequence of Aβ42 oligomers and fibrils (P05067 672-713 limits assumed): as above

Structure (SMILES)	fluorescence turn-on effect with Aβ aggregates [1]	maximum emission wavelength in the presence of Aβ aggregates [1]	pKa of the phenol O-H (largest pKa value) [7]	stoichiometry of Cu(II)-ligand complexation in solution [2]	fluorescence response during Aβ42 aggregation [5]	labeling pattern of Aβ aggregates on brain sections [6]	further results
CN1CCN(C)CCN(Cc2cc(/C=C/C=C/C3=CC(=C(C#N)C#N)c4ccccc4O3)ccc2O)CC1 [DCM-OH-2-MT]	–	620 nm	–	–	–	bind to the peripheral region of the Aβ aggregates	second emission peak (ESIPT emission) in the presence of Aβ aggregates [1]: 730 nm
N#CC(C#N)=C1C=C(/C=C/C=C/c2ccc(O)cc2)Oc2ccccc21 [DCM-OH-2]	significant fluorescence turn-on effect	620 nm	11.73	–	more significant fluorescence increases at the early stage	binding to the identical core regions of the Aβ aggregates	cytotoxicity [8]: slightly more toxic than the others; cytotoxicity [9]: slightly more toxic than the others
Cc1ccc2c(c1)sc(-c1ccc(N(C)C)cc1)[n+]2C [ThT, Thioflavin T, reference compound]	–	–	–	–	minimal fluorescence enhancement from 0–10 h	–	–

Further lines, with some results ahead:

fluorescence turn-on effect with Aβ aggregates [1]	maximum emission wavelength in the presence of Aβ aggregates [1]	pKa of the phenol O-H (largest pKa value) [7]	Structure (SMILES)	stoichiometry of Cu(II)-ligand complexation in solution [2]	fluorescence response during Aβ42 aggregation [5]	labeling pattern of Aβ aggregates on brain sections [6]	further results
fluorescence enhancement	~ 650 nm	–	CN1CCN(C)CCN(Cc2cc(/C=C/C3=CC(=C(C#N)C#N)c4ccccc4O3)cc(CN3CCN(C)CCN(C)CC3)c2O)CC1 [DCM-OH-1-DT]	mixture of 1:1 and 2:1 ligand-to-Cu complexes	–	–	–
fluorescence enhancement	~ 650 nm	–	CN1CCN(C)CCN(Cc2cc(/C=C/C3=CC(=C(C#N)C#N)c4ccccc4O3)ccc2O)CC1 [DCM-OH-1-MT]	mixture of 1:1 and 2:1 ligand-to-Cu complexes	–	–	–
–	about 730 nm	9.35	CN1CCN(C)CCN(Cc2cc(/C=C/C=C/C3=CC(=C(C#N)C#N)c4ccccc4O3)cc(CN3CCN(C)CCN(C)CC3)c2O)CC1 [DCM-OH-2-DT]	only the 1:1 ligand-to-Cu complexes	more significant fluorescence increases at the early stage	bind to the peripheral region of the Aβ aggregates	viscosity sensitivity (x value) [3]: lowest viscosity sensitivity; brain NIR fluorescence signal, AD mice vs WT mice ([4]; 7-month-old 5xFAD vs WT, 5-, 15-, 30-min post injection): significantly higher fluorescence signal in AD mice; time to maximum brain fluorescence signal after injection ([4]; jugular vein injection, 7-month-old mice): about 15 min
